According to ChEMBL document CHEMBL1124063, “Arteether, a new antimalarial drug: synthesis and antimalarial properties” (J Med Chem, 1988):
pIC50: −log10 of the molar value. In brackets after ≈: the same amount, converted by molar mass.

Legend:
[1] = tested on: Plasmodium falciparum; experiment: Inhibitory concentration against Plasmodium falciparum D6 (Sierra Leone); assay type: functional, organism-based
In short: (§1)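 Micromanipulation-derived P. falciparum clones were tested by semiautomated microdilution at 0.5% parasitemia and 1.5% hematocrit. Drugs were dissolved in DMSO and diluted in medium with 10% plasma, giving serial dilutions over a 64-fold range. Plates were held at 37 °C under 5% O2/5% CO2/90% N2 for 24 h, then pulsed with tritiated hypoxanthine for 18–20 h. Uptake was counted by scintillation, and IC50 was obtained by nonlinear regression.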

[2] = tested on: Plasmodium falciparum; experiment: In vitro inhibitory activity against Plasmodium falciparum (sierra leone clone); assay type: functional, organism-based
[3] = tested on: Plasmodium berghei; experiment: Blood schizonticidal activity against Plasmodium berghei QS; assay type: functional
In short: (§2)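 Mice infected with parasitised donor blood of drug-sensitive or drug-resistant lines were given a single subcutaneous dose daily on 4 consecutive days, starting 3 h post-infection, across a dose range. Compounds were dissolved in water or sonicated into 0.1% Tween 80. Parasitaemia was read from thin blood films 1 day after treatment ended and compared with sham-treated controls. ED50/ED90 came from log dose/probit plots, with a resistance index at the ED90 level.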

[4] = tested on: Plasmodium berghei; experiment: Blood schizonticidal activity against Plasmodium berghei N/1100; assay type: functional; in short: as §2
[5] = tested on: Plasmodium berghei; experiment: Blood schizonticidal activity against Plasmodium berghei NPN; assay type: functional; in short: as §2
[6] = tested on: Plasmodium berghei; experiment: Blood schizonticidal activity against Plasmodium berghei MEN; assay type: functional; in short: as §2
[7] = tested on: Plasmodium berghei; experiment: Blood schizonticidal activity against Plasmodium berghei N/HAL; assay type: functional; in short: as §2
[8] = tested on: Plasmodium berghei; experiment: Blood schizonticidal activity against Plasmodium berghei N; assay type: functional; in short: as §2
[9] = tested on: Plasmodium berghei; experiment: Blood schizonticidal activity against Plasmodium berghei PYR; assay type: functional; in short: as §2
[10] = tested on: Plasmodium berghei; experiment: Blood schizonticidal activity against Plasmodium berghei P; assay type: functional; in short: as §2
[11] = tested on: Plasmodium berghei; experiment: Blood schizonticidal activity against Plasmodium berghei B; assay type: functional; in short: as §2
[12] = tested on: Plasmodium berghei; experiment: Blood schizonticidal activity against Plasmodium berghei ORA; assay type: functional; in short: as §2
[13] = tested on: Plasmodium berghei; experiment: Blood schizonticidal activity against Plasmodium berghei NS; assay type: functional; in short: as §2
[14] = tested on: Plasmodium berghei; experiment: Blood schizonticidal activity against Plasmodium berghei RC; assay type: functional; in short: as §2
[15] = tested on: Plasmodium falciparum; experiment: Inhibitory concentration against Plasmodium falciparum W2 Indochina; assay type: functional, organism-based; in short: as §1
[16] = tested on: Plasmodium berghei; experiment: Blood schizonticidal activity against Plasmodium berghei ART; assay type: functional; in short: as §2
[17] = tested on: Plasmodium berghei; experiment: Blood schizonticidal activity against Plasmodium berghei 1100; assay type: functional; in short: as §2

| SMILES | pIC50 [1] | IC50 [2] | ED90 [3] | I 90 [3] | I 90 [4] | ED90 [5] | I 90 [5] | ED90 [6] | I 90 [6] | ED90 [7] | I 90 [7] | ED90 [8] | I 90 [8] | ED90 [9] | I 90 [9] | ED90 [10] | I 90 [10] | ED90 [11] | I 90 [11] | pIC50 [15] | also measured |
| --- | --- | --- | --- | --- | --- | --- | --- | --- | --- | --- | --- | --- | --- | --- | --- | --- | --- | --- | --- | --- | --- |
| C[C@H]1[C@@H](O)O[C@@H]2OC3(C)CC[C@H]4[C@H](C)CC[C@@H]1[C@@]24O3 (single isomer, unassigned) | 6.30 | 136 ng/mL (≈ 0.505 µM) | – | – | – | – | – | – | – | – | – | – | – | – | – | – | – | – | – | – | – |
| CCO[C@H]1O[C@@H]2OC3(C)CC[C@H]4[C@H](C)CC[C@@H]([C@H]1C)[C@@]24O3 (single isomer, unassigned) | 6.24 | 172 ng/mL (≈ 0.579 µM) | – | – | – | – | – | – | – | – | – | – | – | – | – | – | – | – | – | – | – |
| CCO[C@@H]1O[C@@H]2OC3(C)CC[C@H]4[C@H](C)CC[C@@H]([C@H]1C)[C@@]24OO3 (single isomer, unassigned) [ALPHA-ARTEETHER] | 8.38 | – | 13.8 | 10.6 | 3.4 | 3.5 | 2.9 | 1.7 | 1.4 | 9.5 | 7.3 | 1.3 | 1 | 1.3 | 1.1 | 2.5 | 2.1 | 2.9 | 2.4 | 8.51 | ED90 [12]: 0.8; I 90 [12]: 0.7; ED90 [13]: 1.5; I 90 [13]: 1.3; ED90 [14]: 16.5; I 90 [14]: 13.8; ED90 [16]: 29; I 90 [16]: 22.3; ED90 [17]: 4.1 |
| CO[C@H]1O[C@@H]2O[C@@]3(C)CC[C@H]4[C@H](C)CC[C@@H]([C@H]1C)[C@@]24OO3 [ARTEMETHER] | 8.35 | – | – | – | – | – | – | – | – | – | – | – | – | – | – | – | – | – | – | 8.48 | – |
| C[C@@H]1CC[C@H]2[C@@H](C)C(=O)O[C@@H]3O[C@@]4(C)CC[C@@H]1[C@]32OO4 [ARTEMISININ] | 7.98 | 2.97 ng/mL (≈ 0.0105 µM) | 24 | 10.4 | 4 | 90 | 21.4 | 6.2 | 1.5 | 31 | 13.5 | 2.3 | 1 | 4.8 | 1.1 | 12 | 2.9 | 8.2 | 2 | 8.19 | ED90 [12]: 7.5; I 90 [12]: 1.8; ED90 [13]: 10; I 90 [13]: 2.4; ED90 [14]: 630; I 90 [14]: 150; ED90 [16]: 49; I 90 [16]: 21.3; ED90 [17]: 17 |
| CCO[C@H]1O[C@@H]2O[C@@]3(C)CC[C@H]4[C@H](C)CC[C@@H]([C@H]1C)[C@@]24OO3 [ARTEMOTIL] | 8.39 | 1.27 ng/mL (≈ 0.00407 µM) | 1.4 | 2.8 | 3.8 | 2.5 | 2.3 | 2.2 | 2 | 2.1 | 4.2 | 0.5 | 1 | 0.8 | 0.7 | 0.8 | 0.7 | 0.9 | 0.8 | 8.53 | ED90 [12]: 0.8; I 90 [12]: 0.7; ED90 [13]: 2.2; I 90 [13]: 2; ED90 [14]: 8.2; I 90 [14]: 7.5; ED90 [16]: 2.3; I 90 [16]: 4.6; ED90 [17]: 4.2 |
| C[C@H]1[C@@H](O)O[C@@H]2O[C@@]3(C)CC[C@H]4[C@H](C)CC[C@@H]1[C@@]24OO3 [ARTENIMOL] | 8.74 | 0.52 ng/mL (≈ 0.00183 µM) | – | – | – | – | – | – | – | – | – | – | – | – | – | – | – | – | – | 8.75 | – |
| C[C@@H]1CC[C@H]2[C@@H](C)C(=O)O[C@@H]3O[C@@]4(C)CC[C@@H]1[C@]32O4 [DEOXYARTEMISININ] | 5.54 | – | – | – | – | – | – | – | – | – | – | – | – | – | – | – | – | – | – | – | – |
| OC(c1cc(C(F)(F)F)nc2c(C(F)(F)F)cccc12)C1CCCCN1 (stereo not given) [MEFLOQUINE] | 7.48 | – | – | – | – | – | – | – | – | – | – | – | – | – | – | – | – | – | – | 8.24 | – |
| C[C@H]1[C@H](OC(=O)CCC(=O)O)O[C@@H]2O[C@@]3(C)CC[C@H]4[C@H](C)CC[C@@H]1[C@@]24OO3 [SODIUM ARESUNATE] | 8.66 | – | – | – | – | – | – | – | – | – | – | – | – | – | – | – | – | – | – | 8.78 | – |
